Experimental data reported in ChEMBL document CHEMBL1133664, “Synthesis and evaluation of hydroxylated polyamine analogues as antiproliferatives” (J Med Chem, 2000).
pIC50, pKi: −log10 of the molar value.

Columns and labels:
L1210 [1] = experiment: Putrescine(PUT) levels in L1210 cells after 48 hr of treatment with the compound at the dose of 200 uMicroM; assay type: functional, Mus musculus
How it was run: (§1)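 Log-phase L1210 cells treated 48 h, washed twice in ice-cold incomplete medium, extracted with 0.6 N perchloric acid and freeze-fractured three times. Polyamines are quantified by HPLC. PUT, SPD and SPM are expressed as percent of untreated control.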

L1210 [2] = experiment: Putrescine(PUT) levels in L1210 cells after 48 hr of treatment with the compound at the dose of 40 uM; assay type: functional, Mus musculus; how it was run: as §1
L1210 [3] = experiment: Spermidine(SPD) levels in L1210 cells after 48 hr of treatment with the compound at the dose of 200 uM; assay type: functional, Mus musculus; how it was run: as §1
L1210 [4] = experiment: Spermidine(SPD) levels in L1210 cells after 48 hr of treatment with the compound at the dose of 40 uM; assay type: functional, Mus musculus; how it was run: as §1
L1210 [5] = experiment: Spermine(SPM) levels in L1210 cells after 48 hr of treatment with the compound at the dose of 200 uM; assay type: functional, Mus musculus; how it was run: as §1
L1210 [6] = experiment: Spermine(SPM) levels in L1210 cells after 48 hr of treatment with the compound at the dose of 40 uM; assay type: functional, Mus musculus; how it was run: as §1
L1210 [7] = experiment: Growth uM after 48 hours; assay type: functional, cell-based; details: Mus musculus, L1210, 48 h
L1210 [8] = experiment: Growth uM after 96 hours; assay type: functional, cell-based; details: Mus musculus, L1210, 96 h
L1210 [9] = experiment: Ki was estimated by competitive inhibition of [3H]SPD transport by L1210 cells; assay type: functional, cell-based, Mus musculus
How it was run: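 L1210 cells incubated 20 min at 37 °C in medium with 1-10 µM [3H]spermidine, alone or with 10, 25 or 50 µM analogue. Cells are then washed with cold medium containing 1 mM SPD, digested in NaOH at 60 °C and counted by scintillation. Ki is taken from substrate-competitive inhibition kinetics; values are means of two or three experiments.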

[10] = target: T1, Ornithine decarboxylase (Mus musculus) (UniProt P00860); experiment: Effect of compound on Ornithine decarboxylase (ODC) […] in L1210 cells; assay type: cell-based
T1 sequence (whole entry): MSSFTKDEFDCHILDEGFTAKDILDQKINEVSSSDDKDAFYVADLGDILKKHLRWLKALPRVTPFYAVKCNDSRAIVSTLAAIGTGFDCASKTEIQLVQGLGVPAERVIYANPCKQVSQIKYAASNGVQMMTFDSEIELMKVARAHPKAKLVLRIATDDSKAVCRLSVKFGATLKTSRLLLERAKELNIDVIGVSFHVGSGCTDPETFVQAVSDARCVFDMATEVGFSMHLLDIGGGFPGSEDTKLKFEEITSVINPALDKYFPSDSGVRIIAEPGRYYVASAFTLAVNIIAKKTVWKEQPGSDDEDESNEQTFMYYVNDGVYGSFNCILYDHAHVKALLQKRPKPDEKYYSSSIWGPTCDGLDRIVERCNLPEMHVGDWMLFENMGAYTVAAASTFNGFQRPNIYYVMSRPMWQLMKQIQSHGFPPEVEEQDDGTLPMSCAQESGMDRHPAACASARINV
How it was run: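 L1210 cells treated 4 h at 1 µM, with an additional arm at 10 µM for 4 h. ODC activity is expressed as percent of untreated control. Each run includes untreated cells as negative control and a DEHSPM-treated positive control. Values are the mean of at least three experiments.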

L1210 [11] = experiment: Effect of compound on Spermidine/Spermine N'-Acetyltransferase(SSAT) in L1210 cells; assay type: cell-based
How it was run: (§2)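 L1210 cells treated 48 h at 10 µM, or 2 µM for DENSPM. SSAT is quantified as [14C]-N1-acetylspermidine formed from spermidine and [14C]acetyl-CoA. Values are the mean of at least three experiments.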

[12] = tested on: S-adenosylmethionine decarboxylase (Mus musculus); experiment: Effect of compound on S-Adenosyl-methionine decarboxylase in L1210 cells; set-up: unit not given here
L1210 [13] = experiment: Putrescine(PUT) levels in L1210 cells after 48 hr of treatment with the compound at the dose of 10 uM; assay type: functional, Mus musculus; how it was run: as §1
L1210 [14] = experiment: Putrescine(PUT) levels in L1210 cells after 48 hr of treatment with the compound at the dose of 100 MicroM; assay type: functional, Mus musculus; how it was run: as §1
L1210 [15] = experiment: Spermidine(SPD) levels in L1210 cells after 48 hr of treatment with the compound at the dose of 10 uM; assay type: functional, Mus musculus; how it was run: as §1
L1210 [16] = experiment: Spermidine(SPD) levels in L1210 cells after 48 hr of treatment with the compound at the dose of 100 uM; assay type: functional, Mus musculus; how it was run: as §1
L1210 [17] = experiment: Spermine(SPM) levels in L1210 cells after 48 hr of treatment with the compound at the dose of 10 uM; assay type: functional, Mus musculus; how it was run: as §1
L1210 [18] = experiment: Spermine(SPM) levels in L1210 cells after 48 hr of treatment with the compound at the dose of 100 uM; assay type: functional, Mus musculus; how it was run: as §1
L1210 [19] = experiment: Growth inhibition of L1210 cells was measured in the presence of nine different concentrations: 0,0.03,0.1,0.3,1,3,10,30, and 100 uM after 48 hours; assay type: functional, cell-based; details: Mus musculus, L1210, 48 h
How it was run: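 L1210 leukemia cells were kept in log growth in RPMI-1640 with 10% FBS, HEPES-MOPS and 1 mM aminoguanidine at 37 °C under 5% CO2. Cultures at 0.5-1.0 × 10^5 cells/mL were dosed with filtered aqueous compound and counted by Coulter counter at 48 h, then reseeded and counted again at 96 h.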

L1210 [20] = experiment: Effect of compound on Spermidine/Spermine N'-Acetyltransferase (SSAT) in L1210 cells; assay type: cell-based; how it was run: as §2
L1210 [21] = experiment: Putrescine(PUT) levels in L1210 cells after 48 hr of treatment with the compound at the dose of 0.15 uM; assay type: functional, Mus musculus; how it was run: as §1
L1210 [22] = experiment: Putrescine(PUT) levels in L1210 cells after 48 hr of treatment with the compound at the dose of 0.75 uM; assay type: functional, Mus musculus; how it was run: as §1
L1210 [23] = experiment: Spermidine(SPD) levels in L1210 cells after 48 hr of treatment with the compound at the dose of 0.15 uM; assay type: functional, Mus musculus; how it was run: as §1
L1210 [24] = experiment: Spermidine(SPD) levels in L1210 cells after 48 hr of treatment with the compound at the dose of 0.75 uM; assay type: functional, Mus musculus; how it was run: as §1
L1210 [25] = experiment: Spermine(SPM) levels in L1210 cells after 48 hr of treatment with the compound at the dose of 0.15 uM; assay type: functional, Mus musculus; how it was run: as §1
L1210 [26] = experiment: Spermine(SPM) levels in L1210 cells after 48 hr of treatment with the compound at the dose of 0.75 uM; assay type: functional, Mus musculus; how it was run: as §1
L1210 [27] = experiment: Putrescine(PUT) levels in L1210 cells after 48 hr of treatment with the compound at the dose of 2 uM; assay type: functional, Mus musculus; how it was run: as §1
L1210 [28] = experiment: Spermidine(SPD) levels in L1210 cells after 48 hr of treatment with the compound at the dose of 2 uM; assay type: functional, Mus musculus; how it was run: as §1
L1210 [29] = experiment: Spermine(SPM) levels in L1210 cells after 48 hr of treatment with the compound at the dose of 2 uM; assay type: functional, Mus musculus; how it was run: as §1
[30] = in the assay text read “1 uM” for “10 uM”

SMILES	pIC50 (L1210 [7])	pIC50 (L1210 [8])	pKi (L1210 [9])	Activity [10]	Activity (L1210 [11])	Activity [12]	Activity (L1210 [13])	Activity (L1210 [15])	Activity (L1210 [17])	other results
CCNCC[C@@H](O)CNCCCCNC[C@H](O)CCNCC	4.40	7.10	5.77	55	102	68				Activity (L1210 [1]): 4; Activity (L1210 [2]): 5; Activity (L1210 [3]): 13; Activity (L1210 [4]): 19; Activity (L1210 [5]): 104; Activity (L1210 [6]): 107
CCNC[C@@H](O)CNCCCNC[C@H](O)CNCC				35						
CCNC[C@H](O)CNCCCNC[C@@H](O)CNCC				61						
CCNCCCNCCCNCCCNCC [BIS(ETHYL)NORSPERMINE]				7		42				Activity (L1210 [13]; [30]): 66; Activity (L1210 [14]): 0; Activity (L1210 [15]; [30]): 46; Activity (L1210 [16]): 6; Activity (L1210 [17]; [30]): 94; Activity (L1210 [18]): 30; pIC50 (L1210 [19]): 4.70; Activity (L1210 [20]): 1470
CCNCCCCNCCCCNCCCCNCC [DIETHYLHOMOSPERMINE]				7	110	41	3	1	57	Activity (L1210 [21]): 97; Activity (L1210 [22]): 49; Activity (L1210 [23]): 91; Activity (L1210 [24]): 40; Activity (L1210 [25]): 110; Activity (L1210 [26]): 101
CCNCC[C@H](O)CNCCCCNC[C@@H](O)CCNCC [IVOSPEMIN]	5.70	7.22	5.62	17	114	52	3	4	53	Activity (L1210 [27]): 3; Activity (L1210 [28]): 11; Activity (L1210 [29]): 62
